Legend:
Assay type in all cases: functional
[1] = biological target: RNA-directed RNA polymerase (Hepacivirus hominis) (UniProt O39930); test: Ratio of steady state kinetic constant and incorporation efficiency for Hepatitis C Virus NS5BRdRp
Procedure, shortened: (§1)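 HCV NS5B, C-terminal His-tag with 21-residue truncation, 1 µM. Template 5′-AAAAAAAUGC-3′ and [5′-33P]GpC primer each at 20 µM. Buffer 50 mM HEPES pH 7.3, 10 mM DTT, 5 mM MgCl2; 15 min at 30 °C. Substrate varied from Km/2 to 10Km; EDTA quench, denaturing urea-PAGE. Initial velocities fitted to Michaelis-Menten for Km and Vmax; efficiency taken as Vmax/Km.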

[2] = test system: Nc1ncnc2c1ncn2[C@@H]1O[C@H](COP(=O)(O)OP(=O)(O)OP(=O)(O)O)[C@@H](O)[C@H]1O; test: Steady-state kinetic constant for Hepatitis C Virus NS5BRdRp; conditions: Hepacivirus hominis; procedure, shortened: as §1
[3] = test system: Nc1ncnc2c1ncn2[C@@H]1O[C@H](COP(=O)(O)OP(=O)(O)OP(=O)(O)O)[C@@H](O)[C@H]1O; test: Incorporation efficiency for Hepatitis C Virus NS5BRdRp; conditions: Hepacivirus hominis; procedure, shortened: as §1

| Molecule | Ratio [1] | Km [2] | Vmax [3] |
| --- | --- | --- | --- |
| Nc1ncnc2c1ncn2[C@@H]1O[C@H](COP(=O)(O)OP(=O)(O)OP(=O)(O)O)[C@@H](O)[C@H]1O | 0.0017 |  |  |
| Nc1ncnc2c1ncn2[C@@H]1O[C@H](OCP(=O)(O)OP(=O)(O)OP(=O)(O)O)[C@@H](O)[C@H]1O | 1.2e-05 |  |  |
| RNA-directed RNA polymerase (Hepacivirus hominis), O39930 |  | 133 µM | 0.23 µM/min |
| Nc1ncnc2c1ncn2[C@@H]1O[C@H](CCP(=O)(O)OP(=O)(O)OP(=O)(O)O)[C@@H](O)[C@H]1O | 0.00019 |  |  |

Source: ChEMBL document CHEMBL1143599, “Design, synthesis, and antiviral activity of adenosine 5'-phosphonate analogues as chain terminators against hepatitis C virus” (J Med Chem, 2005)
